Screens as filed in PubChem BioAssay.
EBI2 block: antagonists of human EBI2 receptor; EBI2 beta-arrestin recruitment, luminescence, 7a,25-OHC stimulated; AID 651636; 360,000 tested, 0.81% active; inhibition, % at 5 µM; P32249; in the data active = inhibition above about 38%;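 also: enzyme fragment complementation signal reports receptor beta-arrestin coupling in cells; 0% = agonist plus DMSO wells and 100% = wells without agonist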
Target sequence (P32249 whole entry, looked up, the tested form may be a part): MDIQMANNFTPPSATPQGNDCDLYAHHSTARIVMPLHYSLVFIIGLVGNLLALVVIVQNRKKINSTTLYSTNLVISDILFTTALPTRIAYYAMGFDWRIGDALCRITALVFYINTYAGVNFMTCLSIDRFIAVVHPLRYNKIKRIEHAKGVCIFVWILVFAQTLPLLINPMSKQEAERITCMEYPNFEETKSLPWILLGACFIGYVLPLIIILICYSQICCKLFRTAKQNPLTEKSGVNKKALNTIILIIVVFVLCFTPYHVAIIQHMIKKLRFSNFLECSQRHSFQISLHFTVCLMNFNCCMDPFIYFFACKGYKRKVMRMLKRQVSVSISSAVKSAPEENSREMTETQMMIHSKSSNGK
MC4R antag cAMP: blocks human MC4R cAMP signaling; P32245; MC4R-expressing cells, MTII-stimulated cAMP, LANCE TR-FRET; inhibition, % at 6.5 µM; 360,000 tested, 0.48% active; AID 540295;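 active = inhibition above its plate's cutoff, the mean of tested wells on that plate plus 3 SD, cut at about 29% in these data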;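 also: 0% = Melanotan II alone and 100% = Melanotan II plus saturating MCL0020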
Target sequence (P32245 whole entry, looked up): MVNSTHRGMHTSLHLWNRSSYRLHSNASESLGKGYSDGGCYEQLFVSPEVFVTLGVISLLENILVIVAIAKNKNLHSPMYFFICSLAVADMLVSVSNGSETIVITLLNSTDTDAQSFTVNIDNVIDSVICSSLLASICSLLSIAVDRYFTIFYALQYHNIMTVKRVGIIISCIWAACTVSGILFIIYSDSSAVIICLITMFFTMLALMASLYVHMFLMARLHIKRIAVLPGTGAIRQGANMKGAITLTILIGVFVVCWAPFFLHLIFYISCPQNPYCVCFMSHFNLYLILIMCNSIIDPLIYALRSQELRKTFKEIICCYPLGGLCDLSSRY
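Assay system: human MC4R-expressing U2OS cells; reagent: Melanotan II stimulation of cells; dosing: 6.5 µM single dose; timing: compound 30 min, challenge 1 h, detection 1 h; signal: TR-FRET cAMP assay; replicates: one well per compound, no replicates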
MC4R barr agon: agonists of human melanocortin 4 receptor (MC4R) beta-arrestin; P32245; U2OS MC4R beta-arrestin complementation, luminescence; percent of melanotan II response, DMSO zero; activation, % at 8.9 µM; 360,000 tested, 0.98% active; AID 540308;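 active = activation above a per-plate cutoff, the mean activation of sample wells on that plate plus 3 SD, cut at about 8% in these data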
Exocytosis inh: lytic granule exocytosis inhibition | TALL-104 LAMP-1 surface exposure, flow cytometry; cells stimulated with thapsigargin and PMA | inhibition, % at 10 µM | 360,000 tested, 0.66% active;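 active = inhibition above about 55%, limit read from the data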
Myeloid diff 2: promotes myeloid progenitor differentiation | ER-HoxA9 myeloid progenitors, lysozyme-GFP differentiation, flow cytometry | calls only at 10 µM | 360,000 tested, 1% active | AID 624256;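 active = normalized GFP-positive differentiation at or above the plate's own cutoff, the solvent-only control mean plus 3 SD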;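 also: cells exposed to compound for four days before flow analysis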
EBI2 antag conf: EBI2 (human) antagonism, single concentration confirmation | shares compounds with EBI2 block | EBI2 beta-arrestin luminescence, 7a,25-OHC antagonism | inhibition, % at 5 µM | 2,400 tested, 29% active | AID 651997;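 active = inhibition of at least 50%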
EBI2 ag: activates EBI2, counter-screen for EBI2 antagonists. shares compounds with EBI2 block. EBI2-expressing cells, agonist mode, luminescence, 60 min; 0% vehicle, 100% 7α,25-dihydroxycholesterol control. activation, % at 5 µM. 2,400 tested, under 10 active. AID 652000;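 active = activation of at least 50%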
bGal cs: beta-galactosidase inhibition counter-screen; shares compounds with EBI2 block; purified beta-galactosidase, luminescent Galacton Star, 15 min; inhibition, % at 5 µM; 2,400 tested, 1% active; AID 652176;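 active = replicate-average signal at least 3 plate SD below neutral wells, shown as high inhibition, flagging enzyme-inhibiting false positives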;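 also: 0% = DMSO wells with enzyme and 100% = wells lacking enzyme; higher means stronger loss of beta-gal luminescence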
* marks the source's active call; other numbers are inactive results; i = inactive; / = no result shown; + = active, no number. Compounds with a hit are over-represented: about 3.7% of the library has one in this group of screens.

SMILES	EBI2 block	MC4R antag cAMP	MC4R barr agon	Exocytosis inh	Myeloid diff 2	EBI2 antag conf	EBI2 ag	bGal cs
COCCN1C(=O)CCC1(C)c1nnnn1Cc1ccccc1 (stereo not given)	-8.2	/	/	-8.6	i	/	/	/
CCCCNC(=O)c1nc(-c2cc3ccccc3[nH]2)oc1-c1ccccc1	-1.9	/	/	6.9	i	/	/	/
COc1ccccc1C(=O)Nc1nc2cc3c(cc2s1)OCO3	4.9	7.2	-2.7	0.4	i	/	/	/
O=C(c1cc(F)c(F)cc1Cl)N1CCCc2ccccc21	12.0	-1.2	0.5	-4.5	i	/	/	/
O=C(NCc1ccccc1)c1ccc(C2SCC(=O)N2Cc2ccccc2)cc1 (stereo not given)	41.3*	13.0	-1.6	-3.2	i	36.2	-1.5	-9.4
CCOC(=O)N(C)c1c(CC)nc2c(OCc3ccc(Cl)cc3)cccn12	6.2	-5.8	-0.7	-10.3	i	/	/	/
Cc1ccc(N2CCN(C(=S)c3ccc(-c4ccccc4[N+](=O)[O-])o3)CC2)cc1	-3.6	27.6	-0.7	-1.5	i	/	/	/
CN(C)C(=O)CCc1ccc2c3c([nH]c2c1)[C@]1(CCc2ccccc2)[C@@H](C(=O)N2CCCCC2)C[C@H](CC(=O)NCc2cccc(C(F)(F)F)c2)C(=O)N1CC3	42.4*	0.3	-2.0	-0.8	i	33.2	-1.2	-22.7
COc1ccc(C(=O)NNC(=O)CCn2nnc(-c3ccc(Cl)cc3)n2)cc1OC	-0.1	18.3	3.5	-6.3	i	/	/	/
CCc1ccc(CNC(=O)C2CCN(S(=O)(=O)N3CCC4(CC3)OCCO4)CC2)cc1	47.2*	3.4	-2.2	4.0	i	21.9	-0.2	11.5
COCCNC(=O)C(=O)N/N=C(\C)CC(=O)Nc1cccnc1	-6.6	-3.4	-2.0	-0.8	i	/	/	/
O=C(COC(=O)Cc1c(Cl)cccc1Cl)Nc1ccccc1-c1ccccc1	12.0	5.6	4.1	-2.9	i	/	/	/
O=C(CSCc1c(Cl)cccc1Cl)Nc1ccccc1-c1ccccc1	41.2*	14.9	-2.2	-8.1	i	27.0	0.8	0.6
CC(=O)NCCNc1nc2cc(-c3cccc(Cl)c3)sc2c(=O)n1C	5.3	0.7	0.2	-2.8	i	/	/	/
COc1cc(/C=C/C(=O)NCC2CCCCC2)cc(OC)c1OC	51.7*	4.2	0.8	-1.3	i	40.2	-1.5	-19.3
O=C(NCCOc1ccc(Cl)cc1)C1CCCCC1	60.9*	1.6	-0.5	-0.5	i	29.7	0.2	10.7
O=C(NCc1ccc2c(c1)OCO2)C1CCN(C(=O)Nc2ccc(Cl)cc2)CC1	46.0*	-1.3	-0.2	-5.0	i	5.8	-1.3	-12.4
O=C(COC(=O)c1cc([N+](=O)[O-])ccc1N1CCOCC1)Nc1ccccc1OC(F)F	2.0	13.8	-4.2	-11.9	i	/	/	/
O=C(C1CCN(S(=O)(=O)c2cccc3nsnc23)CC1)N1CCn2c1nc1ccccc12	85.8*	6.9	-10.6	3.2	i	83.6*	-5.2	79.4*
CC(=Nc1ccccc1)C1=C(O)CSC1=O	-6.9	-2.7	-2.5	-1.0	i	/	/	/
Cc1ccccc1C(=O)NC1CCN(CC(=O)Nc2ccccc2Cl)CC1	-4.6	6.2	-1.8	-5.9	i	/	/	/
COc1ccc(/C=N/NC(=O)c2cccc(NC(C)=O)c2)c(OC)c1	2.3	-10.5	0.2	2.2	i	/	/	/
Cc1nc(SCC(=O)NCC2CCCO2)[nH]c(=O)c1C (stereo not given)	-18.7	9.6	-0.3	9.0	i	/	/	/
O=C(c1ccc2ccccc2c1)N1CCN(c2ccc([N+](=O)[O-])c(N3CCOCC3)c2)CC1	47.2*	-4.2	0.4	-6.4	i	33.9	0.2	6.8
O=C(/C=C/c1ccccc1Cl)N1CCOCC1	-5.4	3.5	-0.8	-3.7	i	/	/	/
SMILES	EBI2 block	MC4R antag cAMP	MC4R barr agon	Exocytosis inh	Myeloid diff 2	EBI2 antag conf	EBI2 ag	bGal cs
CCOC(=O)Cn1c(=NC(=O)CN2C(=O)CCC2=O)sc2cc(S(N)(=O)=O)ccc21	-5.1	6.3	3.1	-2.0	i	/	/	/
COC(=O)[C@@]12C[C@@H](CC(=O)NCCCCc3ccccc3)C(=O)N(Cc3ccc4c(c3)OCO4)C1=CCC(C)(C)C2	35.3*	/	/	7.4	+	9.9	-0.8	-9.1
CC(C)(C)c1csc(NC(=O)Nc2ccccc2)n1	42.7*	4.2	2.7	3.6	i	31.7	-1.2	-10.0
C=C1C[C@@H]2C[C@@H]2CN(S(=O)(=O)c2ccc(C)cc2)[C@@H]1COCc1ccccc1	2.0	/	/	3.4	i	/	/	/
COC(=O)c1ccc(N=c2sc(C(=O)OC)cc(=O)n2C)cc1	66.5*	3.1	-0.1	-5.8	i	78.5*	-1.0	-16.1
CCNC(=O)c1ccc(CSc2nc3ccccc3s2)cc1	1.0	2.9	-1.2	3.2	i	/	/	/
COc1cc(-c2ccc3c(=O)c4ccccc4sc3c2)cc(OC)c1OC	44.1*	4.3	-0.9	-9.4	i	27.5	-0.8	-9.9
O=C(N[C@@H](Cc1ccccc1)C(=O)OCc1ccccc1)c1ccco1	-3.2	8.5	-2.4	0.6	i	/	/	/
COc1ccc(NC(=O)c2ccc(CN3CCN(c4ccccc4)CC3)cc2)cc1	60.6*	0.0	2.5	1.5	i	22.7	1.5	8.3
N#Cc1cccc(C(=O)Nc2cccc(S(=O)(=O)N3CCCC3)c2)c1	1.0	13.8	-1.7	-0.4	/	/	/	/
Nc1oc2ccccc2c1C(=O)Cc1ccccc1O[C@@H]1O[C@H](CO)[C@@H](O)[C@H](O)[C@H]1O	7.6	4.5	-1.3	1.5	i	/	/	/
CC(C)(C)Cc1nnc(NS(=O)(=O)c2ccc([N+](=O)[O-])cc2)s1	5.3	4.1	-2.0	-6.1	i	/	/	/
Cc1nc2c(OCc3ccc(Cl)cc3Cl)cccn2c1N(C)Cc1cccs1	42.0*	3.1	-7.0	22.0	i	29.4	-0.7	-12.4
O=C(CSc1nnc(SCc2ccccc2Cl)s1)N/N=C/c1ccc(C(=O)O)cc1	0.6	12.8	2.0	3.2	i	/	/	/
O=C(Nc1ccccc1N1CCCCC1)c1ccc(F)cc1	-8.5	0.3	3.1	3.5	i	/	/	/
[O-][n+]1onc2c1CCc1c-2nc(-c2ccccc2)n1OCc1ccccc1	48.9*	14.9	0.9	-0.3	i	39.8	0.5	4.0
CCN(Cc1ccncc1)Cc1cn[nH]c1-c1cc(OC)c(OC)c(OC)c1	4.2	2.5	-2.2	-2.5	i	/	/	/
